Yeast superoxide – lowers age-related superoxide in aged yeast cells | S. cerevisiae aged cells, superoxide DHE fluorescence; stronger effect = lower value | AID 2690 | superoxide response (% of plate mean), % at 10 µM | 330,000 compounds, 0.18% hits;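 active = superoxide response under a set limit, about three screen SD below normal, cut at about 65% in these data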;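 also: yeast aged for seven days with compound at 30 °C before DHE staining; 100% = average MFI of all compound-treated wells on the plate with controls excluded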
AI-2 QS mod – Vibrio harveyi AI-2 quorum sensing modulation; Vibrio harveyi JMH597 AI-2 luminescence/OD600 ratio, 9 h; stronger effect = lower value; strain lacks LuxN and CqsS sensors; 0 = neutral-control median; activity change, % at 7.5 µM; 300,000 compounds, 0.4% hits; AID 2094; in the data active = activity change below about -75%, passing the limit was not always enough;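 also: luminescence divided by OD600 gain over 9 h not by final OD600 alone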
T cruzi repl – T. cruzi replication inhibition; T. cruzi beta-gal in NIH3T3, luminescence, 90 h; inhibition, % (concentration not given with the values); 300,000 compounds, 1.4% hits; AID 1885;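 active = mean inhibition across valid replicates above about 55%, limit read from the data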;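 also: signal also drops with host cell toxicity which is not excluded here; 0% = plate median of DMSO wells and 100% = zero luminescence signal; higher percent means less beta-gal luminescence so fewer parasites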
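compound dosing = single 50 nL compound addition per well in DMSO | material = NIH/3T3 host cells with β-galactosidase reporter T. cruzi | input = 5,000 host fibroblasts per well | timing = ≥90 h infection period, 3 h prior cell attachment | read-out basis = percent inhibition of parasite-derived β-gal signal | detection = GalScreen β-gal luminescence, detergent lysis, 60 min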
V-ATPase pHluor – yeast V-ATPase proton transport regulation by pHLuorin; AID 504577; S. cerevisiae, pHLuorin cytosolic pH fluorescence; response, % at 10 µM; 350,000 compounds, 0.37% hits; in the data active = response mostly above about 7.3%, no sharp cut-off; inactive = mostly below about 5.4%; also: actives read high
HIF act – HIF pathway transcriptional activation; activation, % at 7.5 µM (by protocol); 300,000 compounds, 0.32% hits; U2OS HRE-luciferase reporter, luminescence; normalized: DMSO 0%, desferrioxamine 100%;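 active = mean activation of at least 10% of the iron chelator positive control signal, with at least half of replicates also reaching 10%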
CendR NRP1 mod – NRP-1/CendR interaction modulation. FAM-RPARPAR peptide binding to NRP-1, fluorescence polarization. 360,000 compounds, 0.85% hits. inhibition, % at 25 µM. O14786;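 active = inhibition or corrected inhibition above about 18%, plus a signal ratio from 0.5 to 1.5, limit read from the data, passing the limit was not always enough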
An asterisk follows results filed as active; nt = no result shown. Hits are enriched below; roughly 3% of the tested compounds scored in any of these assays.

SMILES	Yeast superoxide	AI-2 QS mod	T cruzi repl	V-ATPase pHluor	HIF act	CendR NRP1 mod
COc1cc(/C=N/Nc2nc(Nc3ccccc3)nc(-n3nc(C)cc3C)n2)cc(OC)c1OC	98.1	7.3	54.5*	-0.3	0.3	-2.5
COC(=O)c1cn(-c2ccccc2)c(C)c1C(=O)OC	124.9	9.4	-6.8	-1.0	-0.4	22.3*
O=C1[C@@H]2Cc3c([nH]c4ccccc34)C(c3cccc(Br)c3)N2C(=O)CN1C1CCN(Cc2ccccc2)CC1 (stereo partly specified)	95.7	13.9	64.7*	-4.9	-0.7	6.7
Cc1nn(Cc2ccccc2Cl)c2sc(C(=O)NCCCn3ccnc3)cc12	107.3	10.7	17.0	0.2	3.9	-9.1
COc1ccc(-n2nc(C(=O)NCC(=O)N3CCC(C)CC3)c3ccccc3c2=O)cc1	89.2	45.7	0.9	0.1	1.1	8.1
Cc1ccc(NC(=O)C(C)N2C(=O)C3CC=C(Cl)CC3C2=O)cc1 (stereo unspecified)	103.9	-6.7	-12.4	-2.5	-0.2	13.0
CC(=O)c1cccc(CN2CCCC(CCC(=O)NCc3ccc(F)c(F)c3)C2)c1 (stereo unspecified)	95.7	-1.4	75.7*	-2.0	0.1	4.0
COc1ccc2c(c1)c(CC(=O)Nc1ccccc1OC)c(C)n2C(=O)c1ccc(Cl)cc1	107.5	26.2	48.2	1.2	-0.2	-9.5
Cc1ccc(CN=c2c([N+](=O)[O-])nn(-c3ccc(Cl)cc3)n2O)cc1	127.0	24.5	19.6	-2.7	0.9	-8.8
O=C(NCC1CC1)c1onc(CSc2nc3ccccc3[nH]2)c1C(=O)NCC1CC1	108.3	8.8	14.7	3.1	0.3	25.8*
O=S(=O)(c1cc(Cl)cc(Cl)c1)N1CCCC1c1nc2ccccc2s1 (stereo unspecified)	96.7	1.6	-2.0	-3.0	-0.1	8.8
CSCCC1NC(=O)N(CC(=O)Nc2c(C(C)C)cccc2C(C)C)C1=O (stereo unspecified)	99.4	-3.9	-8.0	0.2	-0.8	-12.4
Cc1ccc(S(=O)C(c2ccccc2)c2ccccc2)cc1 (stereo unspecified)	nt	nt	nt	-0.4	nt	20.4*
CCCN1CCC(NC(=O)Nc2ccc(F)cc2F)CC1	94.7	12.5	12.9	15.1*	0.3	5.3
C[C@@H](C(=O)NCCc1ccccc1)N1C(=O)N2CCc3c([nH]c4ccccc34)[C@@]2(C)C1=O	102.7	14.6	61.3*	0.0	0.7	6.4
CC(=O)Nc1ccc(S(=O)(=O)N2CCN=C2SCc2cccnc2)cc1	109.9	7.8	-3.4	1.0	-0.3	28.6*
Cc1ccc(S(=O)(=O)N2CCOCC2)cc1NC(=O)c1cc2c(s1)CCC2	88.1	3.3	52.1	-1.2	-1.0	4.8
CCN1CCN(c2ncnc3c2cnn3-c2ccc(C)cc2C)CC1	90.4	13.8	-6.6	0.5	0.3	-4.2
COc1ccc2c(c1)OC13CCN(C)CC1C2C(C(=O)c1ccc(F)cc1)C(=O)N3 (stereo unspecified)	93.7	-0.1	-17.5	-5.4	-0.5	2.3
O=C(NCCN1CCOCC1)C12CC3CC(C1)CC(c1ccccc1)(C3)C2	99.4	9.4	17.7	0.5	-0.3	44.3*
Cc1ccc(NC(=O)c2c(C(F)(F)F)nn(C)c2SCc2ccc(Cl)cc2)cc1C	96.5	11.9	64.7*	-0.8	0.1	-0.2
CC(C)(C)N(NC(=O)Nc1ccccc1)C(=O)c1ccccc1	91.5	-6.9	-13.5	-1.6	-0.2	5.6
O=c1cc(CSc2ccc(Cl)cc2)nc(-c2ccccn2)[nH]1	103.4	27.8	59.4*	-1.8	7.0	9.2
O=[N+]([O-])c1cccc(-c2ccc(/C=N/NC(=S)Nc3ccccc3)o2)c1	121.3	28.1	55.7*	-0.3	0.8	8.0
COCC(=O)Nc1cc(C)cn(Cc2cccc(C(F)(F)F)c2)c1=O	104.4	-5.1	7.5	3.2	0.8	-3.1
COc1ccc(-c2nnc3sc(COc4ccccc4)nn23)cc1	105.5	2.8	-12.7	-0.6	0.0	1.9
COc1ccc(-n2c(O)c(/C=N/NS(=O)(=O)c3cccc([N+](=O)[O-])c3)c3ccccc3c2=O)cc1OC	105.9	4.3	61.8*	-4.8	0.0	-160.2
COc1ccc2c(c1)c(CC(=O)Nc1ccc(C(C)=O)cc1)c(C)n2C(=O)c1ccc(Cl)cc1	96.9	-7.9	35.5	-1.0	0.2	-7.2
